According to ChEMBL document CHEMBL4732180, “Discovery of novel positive allosteric modulators of the α7 nicotinic acetylcholine receptor: Scaffold hopping approach” (Eur J Med Chem, 2021):

Assays:
[1] = AUC (0 to 5 hrs) in Wistar rat plasma at 3 mg/kg, iv up to 5 hrs by HPLC-MS/MS analysis; assay type: ADME, organism-based; parameters: route intravenous, dose 3 mg/kg, time <=5
[2] = Cmax in Wistar rat plasma at 3 mg/kg, po up to 5 hrs by HPLC-MS/MS analysis; assay type: ADME, organism-based; parameters: route oral, dose 3 mg/kg, time <=5
[3] = Intrinsic clearance in human liver microsome at 1 to […] up to 40 mins; assay type: ADME; conditions: liver microsomes, dose 1-2.5 µM, read-out: CLH
[4] = Cmax in Wistar rat brain at 3 mg/kg, po up to 5 hrs by HPLC-MS/MS analysis; assay type: ADME, organism-based; parameters: route oral, dose 3 mg/kg, time <=5
[5] = AUC (0 to 5 hrs) in Wistar rat plasma at 3 mg/kg, po up to 5 hrs by HPLC-MS/MS analysis; assay type: ADME, organism-based; parameters: route oral, dose 3 mg/kg, time <=5
[6] = Volume of distribution in Wistar rat plasma at 3 mg/kg, iv up to 5 hrs by HPLC-MS/MS analysis; assay type: ADME, organism-based
[7] = Intrinsic clearance in rat liver microsome at 1 to […] up to 40 mins; assay type: ADME; conditions: liver microsomes, dose 1-2.5 µM, read-out: CLH
[8] = Tmax in Wistar rat brain at 3 mg/kg, po up to 5 hrs by HPLC-MS/MS analysis; assay type: ADME, organism-based
[9] = Tmax in Wistar rat plasma at 3 mg/kg, po up to 5 hrs by HPLC-MS/MS analysis; assay type: ADME, organism-based
[10] = Lipophilicity, logP of compound; assay type: physicochemical; conditions: octanol/water
[11] = Half life in Wistar rat plasma at 3 mg/kg, iv up to 5 hrs by HPLC-MS/MS analysis; assay type: ADME, organism-based
[12] = AUC (0 to 5 hrs) in Wistar rat brain at 3 mg/kg, po up to 5 hrs by HPLC-MS/MS analysis; assay type: ADME, organism-based; parameters: route oral, dose 3 mg/kg, time <=5
[13] = Apparent permeability across apical to basolateral side in vinblastine-treated human Caco2 cells at 10 uM after 180 mins by HPLC or UHPLC-MS/MS analysis; assay type: ADME; conditions: Caco-2
Method in brief: (§1)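 Vinblastine-selected Caco-2 (VB-Caco-2) monolayers with high P-gp expression. Compound at 1 or 10 µM, measured apical-to-basolateral and basolateral-to-apical in HBSS with 25 mM HEPES. pH 7.4 on both sides, 37 °C, 120 rpm shaking, up to 180 min with compound-specific duration. Quantified by HPLC or UHPLC-MS/MS; PDR = Papp B-A / Papp A-B.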

[14] = Intrinsic clearance in mouse liver microsome at 1 to […] up to 40 mins; assay type: ADME; conditions: liver microsomes, dose 1-2.5 µM, read-out: CLH
[15] = Clearance in Wistar rat plasma at 3 mg/kg, iv up to 5 hrs by HPLC-MS/MS analysis; assay type: ADME, organism-based
[16] = Apparent permeability across apical to basolateral side in vinblastine-treated human Caco2 cells at 1 uM after 180 mins by HPLC or UHPLC-MS/MS analysis; assay type: ADME; conditions: Caco-2; method in brief: as §1

AUC(0-t) [1] [ng·h/mL] | Cmax [2] [ng/mL] | microsomal CLint at […] [3] [µL/min/mg] | Cmax [4] [ng/mL] | AUC(0-t) [5] [ng·h/mL] | Vd [6] [L/kg] | microsomal CLint at […] [7] [µL/min/mg] | Tmax [8] [h] | Tmax [9] [h] | logP [10] | half-life [11] [h] | AUC(0-t) [12] [ng·h/mL] | Papp A→B at 3 h, 10 µM [13] [×10⁻⁶ cm/s] | microsomal CLint at […] [14] [µL/min/mg] | clearance [15] [mL/min/kg] | Papp A→B at 3 h, 1 µM [16] [×10⁻⁶ cm/s] | Compound
3490 | 31.6 | 4 | 36.8 | 134 | 1.17 | 10 | 2 | 2 | 3.1 | 0.97 | 158 | 18 | 5 | 14.1 |  | NS(=O)(=O)c1ccc(-c2cc(C(=O)N3CC4CC4C3)nn2-c2ccc(Cl)cc2)cc1 (stereo not given)
 |  | 3 |  |  |  | 10 |  |  | 4.7 |  |  |  | 26 |  | 9 | CCC(=O)c1cc(-c2ccc(Cl)cc2)n(-c2ccc(S(N)(=O)=O)cc2)c1C
 |  | 18 |  |  |  | 20 |  |  | 3.8 |  |  | 20 | 16 |  |  | CCC(=O)c1cc(-c2ccc(S(N)(=O)=O)cc2)n(-c2ccc(Cl)cc2)n1
